Compound activity (PubChem)
RGS4 block: RGS4 inhibitors, primary screen, cell-based, HEK293 M3R inducible RGS4, calcium flux. Regulator of G-protein signaling 4 (Homo sapiens), P49798. Fluo-4 calcium flux; hits give high values; triggered by carbachol at its EC20. B-score at 10 µM. 310,000 tested, 0.45% active. AID 463165, 2010;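 active = B-score, a plate-corrected calcium signal, over three deviations above library mean, with baseline fluorescence within five deviations of library mean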;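 also: RGS4 expression induced by doxycycline in cells with stable M3 receptor; B-score is computed from the integrated fluorescence ratio over baseline after carbachol; higher B-score means a larger calcium signal and so more RGS4 inhibition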
Target sequence (P49798 whole entry, looked up): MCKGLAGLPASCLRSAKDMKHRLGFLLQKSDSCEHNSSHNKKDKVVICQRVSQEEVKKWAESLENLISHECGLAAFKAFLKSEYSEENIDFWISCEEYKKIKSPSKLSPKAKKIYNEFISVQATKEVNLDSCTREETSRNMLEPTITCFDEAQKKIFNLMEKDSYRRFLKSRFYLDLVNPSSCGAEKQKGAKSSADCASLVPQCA
MrgX1 ag: agonists of human MrgX1 receptor, primary screen, HEK293 cells, Fluo-4 calcium flux; Mas-related G-protein coupled receptor member X1 (Homo sapiens), Q96LB2; Fluo-4 calcium fluorescence, agonist mode; hits give high values; B-score at 10 µM; 310,000 tested, 0.44% active;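 active = calcium response B-score plate-corrected fluorescence ratio at least 3 library SD, with starting fluorescence B-score inside 5 SD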
Target sequence (Q96LB2 whole entry, looked up): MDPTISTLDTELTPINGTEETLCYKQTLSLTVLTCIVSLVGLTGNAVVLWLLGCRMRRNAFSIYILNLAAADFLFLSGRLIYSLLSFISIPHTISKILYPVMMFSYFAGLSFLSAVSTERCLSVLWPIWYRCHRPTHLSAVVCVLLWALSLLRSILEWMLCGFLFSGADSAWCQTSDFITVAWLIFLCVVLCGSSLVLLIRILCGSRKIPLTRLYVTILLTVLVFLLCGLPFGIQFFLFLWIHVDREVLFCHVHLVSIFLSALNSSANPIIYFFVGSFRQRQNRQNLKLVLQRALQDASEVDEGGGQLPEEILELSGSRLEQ
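Material: HEK293 cells stably expressing human MrgX1 receptor | Quantity: 15,000 cells per well | Times: Cells plated overnight, dye loaded 0.5 h 37 °C, 0.5 h room temperature | Measured by: Kinetic Fluo-4 NW fluorescence of intracellular calcium | Control set: Positive and negative controls per plate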
MrgX1 allo act: positive allosteric modulators of MrgX1, primary screen, HEK293 cells, Fluo-4 calcium flux; Mas-related G-protein coupled receptor member X1 (Homo sapiens), Q96LB2; FDSS; hits give high values; B-score at 10 µM; 310,000 tested, 0.63% active; AID 588675, 2011;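 active = plate-corrected calcium response at least 3 library SD above typical, normal starting fluorescence, not activating the receptor alone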;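 also: compound read alongside a low EC10 to EC30 dose of BAM8-22 agonist; peak minus trough fluorescence over baseline measured at the second addition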
RGS4 pot: RGS4 potentiators or activators, primary screen, cell-based, HEK293 M3R inducible RGS4, calcium flux; AID 463111, 2010; carbachol calcium flux Fluo4; hits give low values; 310,000 tested, 0.92% active; B-score at 10 µM;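 active = B-score of the integrated calcium signal more than 4 SD below the library mean, with starting fluorescence not abnormally high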;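 also: negative B-score means reduced calcium response which marks RGS4 activation or potentiation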
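Detection: kinetic calcium fluorescence imaging with Fluo4-AM dye, 2 µM / Material: HEK293 cells with stable M3R and inducible RGS4 / Schedule: recording 10 s baseline at 1 Hz, 100 s post-agonist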
MrgX1 antagonist: antagonists of human MrgX1 receptor, primary screen, HEK293 cells, Fluo-4 calcium flux. 310,000 tested, 1.3% active. Mas-related G-protein coupled receptor member X1 (Homo sapiens), Q96LB2. B-score at 10 µM. BAM8-22 antagonism; hits give low values;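 active = calcium-response B-score plate-corrected more than 3 library SD below zero, starting fluorescence within 5 deviations, no agonist response on first addition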;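 also: peak minus trough fluorescence over baseline after final BAM8-22 challenge near maximal dose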
Large screens that a line does not name were inactive; ! = a repeat was not active. Hits are enriched below; roughly 3.5% of the tested compounds scored in any of these assays.

COc1cc(CNC(C)c2ccccc2)cc(Br)c1OCc1ccc(F)cc1 (configuration not stated)	RGS4 pot -8.5
Nc1nc(NCCCN2CCOCC2)nc(Nc2cccc(Cl)c2)c1[N+](=O)[O-]	none
O=C(C1CCN(Cc2ccc(Cl)cc2)CC1)N1CCN(C(c2ccccc2)c2ccccc2)CC1	RGS4 pot -8.01
Cc1ccc(NC(=O)COC(=O)COc2cccc3c2OC(C)(C)C3)c(C)c1	none
Cc1ccc(C)c(N2CCN(C(=O)c3ccc(CS(=O)Cc4ccc(Cl)cc4)o3)CC2)c1 (configuration not stated)	RGS4 pot -8.47
CCOCCCN(C(=O)Cn1nnc(-c2ccc(C)o2)n1)C(C(=O)NC1CCCC1)c1ccco1 (configuration not stated)	none
COc1ccc(-n2c(SCC(=O)NCC3CCCO3)nc3c([nH]c4ccccc43)c2=O)cc1 (configuration not stated)	none
C[C@H](NC(=O)c1nc[nH]c1C(=O)NC1CCN(C(=O)OC(C)(C)C)CC1)C(=O)OCc1ccccc1	none
O=C(O)Cn1cc(/C=c2/sc3nc4ccccc4n3c2=O)c2ccccc21	MrgX1 ag 26.8
COCc1c(C#N)c(NCCc2ccc(F)cc2)nc(C)c1[N+](=O)[O-]	none
O=C(O)c1ccccc1C(=O)c1ccc(Sc2ccc(Cl)cc2)c([N+](=O)[O-])c1	MrgX1 ag 38
O=C(c1ccco1)N(CCC(c1ccccc1)c1ccco1)Cc1ccco1 (configuration not stated)	MrgX1 antagonist -6.38
CC(=O)Nc1ccc(/C=N/N2C(=O)NC(C)(c3ccc(OC(F)F)cc3)C2=O)cc1 (configuration not stated)	MrgX1 ag 31, RGS4 pot -7
CCCC(O)(CCN1CCOCC1)c1ccc(Cl)cc1 (configuration not stated)	none
CC(C)O/C(=N\S(=O)(=O)c1ccc(Cl)cc1)c1ccccc1	RGS4 pot -7.11
Clc1ccc(-c2cn(-c3ccccc3)c3[n+]2CCS3)cc1	RGS4 pot -8.7
COc1ccc(S(=O)(=O)N2CCOCC2)cc1NC(=O)CCc1nc2ccccc2c(=O)[nH]1	none
Cc1ccc(S(=O)(=O)N2CCOCC2)cc1NC(=O)COC(=O)CNC(=O)c1ccc(Cl)cc1Cl	none
CC1(C)Cc2c(C#N)c(NCc3ccco3)nc(-c3ccco3)c2CO1	none
CCOC(=O)c1cnc(Nc2nc3ccccc3o2)nc1CSc1ncccn1	MrgX1 antagonist -5.63
CCCCC1S/C(=N/N=C/c2ccc(OC)cc2)N(Cc2ccc(OC)cc2)C1=O (configuration not stated)	MrgX1 antagonist -5.3
CC12CCC(C(=O)O)(c3nc4cc([N+](=O)[O-])ccc4nc31)C2(C)C (configuration not stated)	none
O=C(C[n+]1ccccc1)Nc1ccc(Oc2ccccc2)cc1	RGS4 pot -7.64
O=C(CC1Sc2ccccc2NC1=O)Nc1ccccc1[N+](=O)[O-] (configuration not stated)	MrgX1 antagonist -6.7
COc1ccccc1N1C(=O)CC(N2CCN(c3ccc(Cl)cc3)CC2)C1=O (configuration not stated)	none
CC1(c2ccc(OC(F)F)cc2)NC(=O)N(CC(=O)Nc2ccccc2)C1=O (configuration not stated)	MrgX1 ag 29
CCOc1ccc2[nH]c(=O)c(CN(Cc3nnnn3Cc3ccco3)C3CCCCC3)cc2c1	MrgX1 ag 27
O=C(c1ccc2c(c1)OCCO2)N1CCN(c2ncc(C(F)(F)F)cc2Cl)CC1	none
C#CCOCCOCCOCCNc1nc(N2CCN(C(=O)CCCCCCCCCCNC(=O)[C@H]([C@@H](C)CC)n3cc(CCCCCN)nn3)CC2)nc(N2CCN(C(=O)CCCCCCCCCCNC(=O)[C@H]([C@@H](C)CC)n3cc(CCCCN=C(N)N)nn3)CC2)n1	MrgX1 ag 80.6 (no result: RGS4 block, RGS4 pot)
Cc1ccc(CSc2nc3ccccc3cc2C=O)cc1	RGS4 pot -8.3
COc1ccc(CNC(=O)C2CCCN2C)cc1OC (configuration not stated)	none
COc1ccc(-n2c(=O)/c(=C\c3cccs3)s/c2=C(/C#N)C(=O)N2CCN(C)CC2)cc1	none
CCc1nnc(NC(=O)CSCc2cc(=O)n3ccsc3n2)s1	none
O=C(CC(Sc1ccc(Br)cc1)C(=O)O)c1ccc(F)cc1 (configuration not stated)	RGS4 block 6.3
COc1cc(/C=C2\SC(=N)N(c3ccc(F)cc3)C2=O)ccc1O	MrgX1 antagonist -4.88
COc1ccccc1-n1c(-c2ccccc2)c[n+]2c1CCc1ccccc1-2	RGS4 pot -7.94!
Cc1ccc2nc(-c3ccccc3)nc(SC(C)C(=O)NCc3cccs3)c2c1 (configuration not stated)	MrgX1 antagonist -7.3
O=C(/C=C/c1ccc(OC(F)F)cc1)Nc1cccc(S(=O)(=O)NC2=NCCCCC2)c1	MrgX1 antagonist -8.24
CCC(=O)C1CCCN(C(=O)c2ccc3nc(-c4cccc(OC)c4)oc3c2)C1 (configuration not stated)	none
CCOC(=O)C(C(=O)OCC)C(C(=O)OCC)N1CCOCC1 (configuration not stated)	MrgX1 ag 31.3
Cc1ccsc1/C=C1/C(=O)NN(c2ccccc2)C1=O	MrgX1 ag 33
C=CCSc1nnc(C)c(/C=C/Nc2ccc(Cl)cc2)n1	RGS4 pot -7.5
CCCC1CCC(C(=O)Nn2cnc3ccccc3c2=O)CC1 (configuration not stated)	none
O=C(Cc1ccc(Cl)cc1)N1CCN(C(=O)c2ccco2)CC1	none
O=C(COc1ccccc1)Nc1ccccc1N1CCCCC1	none
CN1C=CC(=CC=C2C=CC(=O)C=C2)C=C1	none
Cc1onc(-c2c(F)cccc2Cl)c1C(=O)NCc1ccc2c(c1)OCO2	RGS4 pot -7.4
CCNc1ccc(S(N)(=O)=O)cc1[N+](=O)[O-]	none
Cc1ccnc(NS(=O)(=O)c2ccc(NS(=O)(=O)c3cc(Cl)ccc3Cl)cc2)n1	none
CC(=O)c1ccc(OCCCC(=O)NC(C)c2ccc(S(N)(=O)=O)cc2)cc1 (configuration not stated)	MrgX1 allo act 6.6
COc1cccc(-n2nnnc2S(C)(=O)=O)c1	MrgX1 ag 47.8
Cc1cccc(N2CCN(C(=O)c3ccc(CS(=O)Cc4cccc(Cl)c4)o3)CC2)c1C (configuration not stated)	RGS4 pot -10.2
COc1ccc(CNC(=O)C(c2cccs2)N(Cc2ccco2)C(=O)Cc2cccs2)cc1 (configuration not stated)	RGS4 pot -7.36
CSc1ccccc1NC(=O)CSc1nnc(CNC(=O)c2ccccc2F)n1C	none
Cc1ccccc1COC(=O)CCC1=NS(=O)(=O)c2ccccc2N1	none
CCOc1ccc(C(=O)CCC(=O)N2CCN(c3ncccn3)CC2)cc1	none
CCOc1cccc(CNc2ccc(O)cc2)c1OCc1ccc(Cl)cc1Cl	none
CN(Cc1c(F)cccc1Cl)C(=O)c1ccc(NS(=O)(=O)c2ccc3[nH]c(=O)[nH]c3c2)cc1	none
Cc1ccc(-c2cc(-c3ccccc3O)nc(N/N=C/c3cccnc3)n2)cc1	none
